proCasp7 act = activates human procaspase-7, counter-screen for procaspase-3 activators | P55210 | recombinant procaspase-7, Ac-DEVD-pNA absorbance 405 nm; D23A/D198A/D206A triple mutant, cannot self-cleave; scale: DMSO 0, 5 µM enzyme 100 | 330,000 compounds, 0.093% hits | activation, % at 8.5 µM | AID 463210;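 active = percent activation above the screen-wide mean plus 3 SD, cut at about 25% in these data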
Target sequence (P55210 whole entry D23A/D198A/D206A): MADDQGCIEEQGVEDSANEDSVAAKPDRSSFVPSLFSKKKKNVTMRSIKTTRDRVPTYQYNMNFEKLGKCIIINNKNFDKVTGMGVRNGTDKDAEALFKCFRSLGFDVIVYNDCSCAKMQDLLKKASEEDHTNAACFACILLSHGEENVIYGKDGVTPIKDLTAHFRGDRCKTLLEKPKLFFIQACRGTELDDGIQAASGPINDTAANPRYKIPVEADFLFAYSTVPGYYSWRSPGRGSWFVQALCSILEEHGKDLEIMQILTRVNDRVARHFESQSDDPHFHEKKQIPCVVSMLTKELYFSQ
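Test system: Procaspase-7 triple mutant (PC-7 D3A). Also added: Ac-DEVD-pNA substrate, 400 µM as added. Schedule: 1 h enzyme–compound preincubation and 2 h substrate reaction, both 25 °C. Signal: p-Nitroaniline absorbance at 405 nm, read at 0 and 120 min. Control set: low DMSO alone, high DMSO plus 5 µM PC-7.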
Rce1 inhib = yeast Ras-converting enzyme inhibition; 290,000 compounds, 0.27% hits; yeast membranes, quenched prenylated peptide cleavage fluorescence; Q03530; calls only;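 active = fall in fluorescence gain of 50% or more versus controls, with final raw signal at or below 3038400; inconclusive = same 50% fall but final raw signal above 3038400; inactive = fall in fluorescence gain under 50%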;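 note: plate controls were neutral control wells for no effect and wells lacking membranes for full effect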
PolyA inh = yeast polyadenylation inhibition; S. cerevisiae SKY197-pL101 polyadenylation reporter, beta-gal luminescence; efflux-impaired pdr1/pdr3 knockout yeast; score 100 = 6 SD above DMSO; activity score, % at 12 µM; 300,000 compounds, 0.02% hits; AID 1875;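 active = lowest replicate activity score at least 50, where 100 means six control SD above control mean; inconclusive = lowest score under 50 but half or more replicates reach 50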;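 note: yeast exposed to compound for 9 h at 30 °C; higher score means more reporter readthrough which indicates perturbed polyadenylation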
Bfl-1 A1 inh = inhibitors of the anti-apoptotic protein A1, read as caspase activation. caspase activation, % (concentration not given with the values). MEF A1-2A-BIM cells, Caspase-Glo 3/7 luminescence, 3 h; percent of clofoctol response, vehicle zero. 330,000 compounds, 0.066% hits;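 active = over half of replicate activation scores above 10%, or exactly half above 10 with the replicate mean above 10; inconclusive = replicate mean below 10 yet half the replicates above 10; inactive = over half of replicates below 10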
proCasp3 act = activates human procaspase-3 | P42574 | recombinant procaspase-3 D3A, Ac-DEVD-pNA absorbance 405 nm | activation, % at 8.5 µM | 330,000 compounds, 0.11% hits | AID 463141;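 active = activation above the mean of all tested compounds plus 3 SD, cut at about 21% in these data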;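 note: 0% = DMSO alone and 100% = DMSO wells spiked with extra 5 µM PC-3 D3A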
Target sequence (P42574 whole entry D9A/D28A/D175A): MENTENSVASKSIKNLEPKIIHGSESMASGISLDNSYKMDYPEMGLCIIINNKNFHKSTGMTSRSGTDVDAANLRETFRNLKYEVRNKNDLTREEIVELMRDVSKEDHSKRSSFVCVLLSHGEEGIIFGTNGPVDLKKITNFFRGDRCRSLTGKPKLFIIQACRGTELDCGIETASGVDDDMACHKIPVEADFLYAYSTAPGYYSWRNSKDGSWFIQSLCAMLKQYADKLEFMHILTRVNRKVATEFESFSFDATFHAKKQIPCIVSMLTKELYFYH
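System: Procaspase-3 D3A mutant. Medium: Zinc-free 300 mM NaCl, 50 mM HEPES, 0.01% Triton X-100. Schedule: 1 h preincubation plus 2 h reaction at 25 °C. Measured by: 405 nm absorbance of p-nitroaniline, reads at 0 and 120 min. Read-out: percent activation relative to control range.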
* = called active by the depositor. A selection: hits, their analogues and other compounds. The true share with any hit is near 0.48%.

`CCCCOn1c(C)c(C(=O)OCC)c2c3no[n+]([O-])c3ccc21` gave proCasp7 act -9, Rce1 inhib inactive, PolyA inh -29, Bfl-1 A1 inh -1 and proCasp3 act 3.
`O=C(N/N=C/c1cccc(O)c1)c1ccc(NC(=O)C2CCCCC2)cc1` gave Rce1 inhib inactive, PolyA inh -4 and Bfl-1 A1 inh 0.
Nc1nonc1-n1nnc(C(=O)N/N=C/c2cccc(O)c2)c1CN1CCCC1 was read as Rce1 inhib inactive and Bfl-1 A1 inh 2.
CCOC(=O)c1sc(NC(=O)CC)nc1C was read as proCasp7 act -17, Rce1 inhib inactive, PolyA inh 19, Bfl-1 A1 inh -1 and proCasp3 act 3.
`CC(C)C(NC(=O)c1ccco1)C(=O)NCC(c1ccco1)N1CCCCC1` (centres undefined) gave proCasp7 act 12, Rce1 inhib active, PolyA inh 9, Bfl-1 A1 inh 0 and proCasp3 act -1.
For CSC(SC)=C(C#N)C(=O)c1ccccc1 the results were proCasp7 act 0, Rce1 inhib inactive, PolyA inh 8, Bfl-1 A1 inh 6.7* and proCasp3 act -1.
Screening N=c1c2c(ncn1Cc1ccco1)Oc1ccc3ccccc3c1C2c1ccccc1 (centres undefined) returned proCasp7 act 6, Rce1 inhib active, PolyA inh -7, Bfl-1 A1 inh -1 and proCasp3 act 0.
`COc1cc(NC(=O)C/C(C)=N/NC(=O)c2cccc(O)c2)c(OC)cc1Cl` gave proCasp7 act -9, Rce1 inhib active, PolyA inh 6, Bfl-1 A1 inh -1 and proCasp3 act -22.
For Nc1nonc1-n1nnc(C(=O)N/N=C/c2ccccc2)c1CSc1ccccc1 the results were proCasp7 act 9, PolyA inh -19, Bfl-1 A1 inh 0 and proCasp3 act 2.
CC(=O)c1c(O)cc(O)c(C(C)=O)c1O was read as proCasp7 act 0, Rce1 inhib active, PolyA inh -5, Bfl-1 A1 inh 1 and proCasp3 act 0.
For COc1ccc(CNC(=O)[C@H](C)NC(=O)N2CCn3c2nc2ccccc23)cc1 the results were proCasp7 act 7, Rce1 inhib inactive, PolyA inh -4, Bfl-1 A1 inh 1 and proCasp3 act -5.
Screening CCN(CC(=O)Nc1ccc(NC(C)=O)cc1)C(=O)C1(c2ccccc2)CC1 returned proCasp7 act 3, Bfl-1 A1 inh 0 and proCasp3 act -3.
COc1ccc(NC(=O)N2CCc3ccccc3C2)c(OC)c1 was read as proCasp7 act -11, Rce1 inhib inactive, PolyA inh 25, Bfl-1 A1 inh -1 and proCasp3 act -1.
`O=[N+]([O-])c1ccc(Sc2cc[n+]([O-])c3ccccc23)c([N+](=O)[O-])c1` gave proCasp7 act 7, Rce1 inhib inactive, PolyA inh 8, Bfl-1 A1 inh 1 and proCasp3 act -2.
Screening Cc1cc(C)c2nc(N(CCCN(C)C)C(=O)c3ccc4c(c3)CCCC4)sc2c1 returned proCasp7 act 7, Rce1 inhib active, PolyA inh -5, Bfl-1 A1 inh -1 and proCasp3 act 2.
For COc1ccc(C(CNC(=O)COc2cc(C)c(Cl)c(C)c2)N2CCCCC2)cc1 (centres undefined) the results were proCasp7 act -5, Rce1 inhib active, PolyA inh 13 and proCasp3 act 2.
CC(C(=O)N1CCN(C(=O)c2ccco2)CC1)N1C(=O)NC2(CCCCC2C)C1=O (centres undefined) was read as proCasp7 act 0, Bfl-1 A1 inh 1 and proCasp3 act 4.
c1cnn(Cc2cnc(N3CCOCC3)s2)c1 was read as proCasp7 act 4, Rce1 inhib active, PolyA inh 17, Bfl-1 A1 inh 1 and proCasp3 act -1.
`c1ccc(OCCN2CCN(C(c3ccccc3)c3ccccc3)CC2)cc1` gave proCasp7 act -6, Rce1 inhib inactive, PolyA inh 0, Bfl-1 A1 inh 0 and proCasp3 act -3.
Screening Cc1cccc(-c2nc(C#N)c(N3CCC(C)CC3)o2)c1 returned Rce1 inhib inactive, PolyA inh -2 and Bfl-1 A1 inh -1.
CC(=O)c1c(O)cc(O)cc1CC(=O)O was read as proCasp7 act -1, Rce1 inhib inactive, PolyA inh -12, Bfl-1 A1 inh 1 and proCasp3 act 9.
For O=C(NCCC1=CCCCC1)c1c(O)nc2sccn2c1=O the results were proCasp7 act 14, Rce1 inhib inactive, PolyA inh -10, Bfl-1 A1 inh 2 and proCasp3 act 3.
For O=C(Nc1cc(S(=O)(=O)N2CCCCC2)ccc1Cl)c1ccccc1NS(=O)(=O)c1ccc(F)cc1 the results were proCasp7 act 9, Rce1 inhib active, PolyA inh 14, Bfl-1 A1 inh 0 and proCasp3 act -3.
Screening COc1ccc(CN2CCCCC2C(=O)Nc2ccc(OC)c(OCC(C)C)c2)cc1OC (centres undefined) returned proCasp7 act -7, Rce1 inhib active, PolyA inh 2, Bfl-1 A1 inh 1 and proCasp3 act 7.
Screening CCc1ccc(NC(=O)c2cnc(N3CCN(c4ccccn4)CC3)c3ccccc23)cc1 returned proCasp7 act 2, Rce1 inhib active, PolyA inh 18, Bfl-1 A1 inh 1 and proCasp3 act 2.
Cc1cc2cc(C#N)c(NCCNC(=S)NCCCN3CCOCC3)nc2cc1C was read as proCasp7 act 2, Rce1 inhib active, PolyA inh 1, Bfl-1 A1 inh 0 and proCasp3 act 1.
Screening CC(C)NCC(O)COCCOc1ccc(Br)cc1 (centres undefined) returned proCasp7 act 1, Rce1 inhib active, PolyA inh -5, Bfl-1 A1 inh 1 and proCasp3 act 8.
Cc1ccc2c(c1)C(=O)C(=O)N2CCCOc1ccccc1 was read as proCasp7 act 8, Rce1 inhib active, PolyA inh -1, Bfl-1 A1 inh 0 and proCasp3 act 1.
`COc1cccc(NC(=O)N2CCN(c3nc(-c4cccc(OC)c4)cs3)CC2)c1` gave proCasp7 act -2, Rce1 inhib inactive, PolyA inh 14, Bfl-1 A1 inh -1 and proCasp3 act 4.
`O=S(=O)(O)c1cc2oc(-c3ccccc3)nc2c2ccccc12` gave proCasp7 act 2, Rce1 inhib active, PolyA inh 0, Bfl-1 A1 inh 0 and proCasp3 act 4.
`CCOC(=O)c1c(-c2ccccc2)oc2ccc(OCC)cc12` gave proCasp7 act -10, Rce1 inhib inactive, PolyA inh 6, Bfl-1 A1 inh 0 and proCasp3 act 3.

Compound activity deposited in PubChem by several laboratories.
